Test results reported in publication PMC6147567 (Molecules : A Journal of Synthetic Chemistry and Natural …, 2005).

Columns and labels:
[1] = biological target: xanthine oxidase (Xox) from buttermilk (Bos taurus, UniProt P80457); experiment: Inhibition of xanthine oxidase, hypoxanthine oxidation test; assay type: biochemical; settings: for inhibition of Xox (in words): Xox from buttermilk
In short: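 Buttermilk enzyme assayed by hypoxanthine oxidation at 48–150 μM substrate in 50 mM phosphate, pH 7.0, 25 °C. Product formation was followed at 300 nm in a thermostatted spectrophotometer. Inhibitor concentrations were set spectrophotometrically from absorption data and reached up to ~300 μM. IC50 was obtained at more than one hypoxanthine level, and 'no inhibition' means none detected up to 300 μM.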

[2] = system: xanthine oxidase (Xox); settings: cited from earlier work
[3] = biological target: T1, rabbit muscle guanine deaminase (GDA) (Oryctolagus cuniculus, UniProt G1T386); experiment: Guanine deaminase assay with 8-azaguanine as substrate; assay type: biochemical; settings: concentrations up to 150 μM, 50 mM phosphate pH 6.1, 25 °C
T1 sequence (G1T386 1-454): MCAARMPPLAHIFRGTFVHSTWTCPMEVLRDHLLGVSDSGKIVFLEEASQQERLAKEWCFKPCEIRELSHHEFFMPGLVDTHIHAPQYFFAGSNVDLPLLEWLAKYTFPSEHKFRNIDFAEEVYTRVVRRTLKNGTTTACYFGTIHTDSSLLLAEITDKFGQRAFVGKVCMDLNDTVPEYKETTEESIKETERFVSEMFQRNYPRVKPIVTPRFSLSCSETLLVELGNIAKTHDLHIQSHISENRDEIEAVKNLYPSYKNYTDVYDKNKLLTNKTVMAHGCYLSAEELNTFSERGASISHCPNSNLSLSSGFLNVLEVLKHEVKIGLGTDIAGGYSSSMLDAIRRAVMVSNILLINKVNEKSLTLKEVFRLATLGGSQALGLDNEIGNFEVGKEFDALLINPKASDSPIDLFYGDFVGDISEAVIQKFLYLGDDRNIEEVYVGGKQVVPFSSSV
In short: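 Commercial guanine deaminase, assayed at pH 6.1 with ~50 μM 8-azaguanine as substrate. Reaction followed at 265 nm in a thermostatted UV spectrophotometer; default temperature for the work was 25 °C. Test compound concentrations were determined spectrophotometrically from absorption data and ranged up to ~300 μM.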

Chain of xanthine oxidase (Xox) from buttermilk (P80457 whole entry): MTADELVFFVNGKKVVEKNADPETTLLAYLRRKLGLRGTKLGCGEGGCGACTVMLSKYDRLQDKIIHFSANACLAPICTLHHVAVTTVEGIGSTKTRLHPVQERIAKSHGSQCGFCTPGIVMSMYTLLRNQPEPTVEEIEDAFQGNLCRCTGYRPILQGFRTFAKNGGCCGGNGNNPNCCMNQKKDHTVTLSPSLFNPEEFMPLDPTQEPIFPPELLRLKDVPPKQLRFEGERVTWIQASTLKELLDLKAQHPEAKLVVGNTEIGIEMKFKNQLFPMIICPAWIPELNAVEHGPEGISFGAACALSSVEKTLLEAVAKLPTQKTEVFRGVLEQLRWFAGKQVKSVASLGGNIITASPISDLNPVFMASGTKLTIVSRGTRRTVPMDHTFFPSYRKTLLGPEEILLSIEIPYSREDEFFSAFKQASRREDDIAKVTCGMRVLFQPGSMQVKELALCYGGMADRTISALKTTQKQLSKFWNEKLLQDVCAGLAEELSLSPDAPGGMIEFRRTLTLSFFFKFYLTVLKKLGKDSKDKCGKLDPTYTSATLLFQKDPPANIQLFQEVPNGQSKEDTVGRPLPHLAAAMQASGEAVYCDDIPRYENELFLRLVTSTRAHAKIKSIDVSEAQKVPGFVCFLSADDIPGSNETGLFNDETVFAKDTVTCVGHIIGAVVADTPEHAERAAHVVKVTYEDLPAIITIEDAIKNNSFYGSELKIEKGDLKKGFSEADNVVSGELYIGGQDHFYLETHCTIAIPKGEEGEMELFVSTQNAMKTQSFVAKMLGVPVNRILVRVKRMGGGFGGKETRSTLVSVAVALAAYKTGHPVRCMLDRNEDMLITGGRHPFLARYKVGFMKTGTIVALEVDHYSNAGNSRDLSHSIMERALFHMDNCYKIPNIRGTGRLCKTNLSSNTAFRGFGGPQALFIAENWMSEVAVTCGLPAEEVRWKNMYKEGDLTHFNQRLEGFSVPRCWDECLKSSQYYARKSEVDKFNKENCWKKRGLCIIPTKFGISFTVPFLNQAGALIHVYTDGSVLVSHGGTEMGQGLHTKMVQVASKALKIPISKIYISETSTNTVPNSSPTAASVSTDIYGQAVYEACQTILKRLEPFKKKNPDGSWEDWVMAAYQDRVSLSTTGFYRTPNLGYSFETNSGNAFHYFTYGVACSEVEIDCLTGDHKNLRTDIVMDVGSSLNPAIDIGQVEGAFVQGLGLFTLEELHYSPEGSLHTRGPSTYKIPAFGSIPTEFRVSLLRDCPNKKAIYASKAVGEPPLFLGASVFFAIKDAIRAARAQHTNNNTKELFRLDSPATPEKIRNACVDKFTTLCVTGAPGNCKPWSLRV

| IC50 [1] [µM] | inhibition of Xox (in words) [1] | Compound | further results |
| --- | --- | --- | --- |
| ~300 | moderate inhibitory activity | CSc1nnc2[nH]nc(C)c2n1 [Compound 1, 3-Methyl-5-methylsulfanyl-1H-pyrazolo[4,3-e][1,2,4]triazine] | inhibition of Xox (in words) ([1]; listed as S-methyl derivative): detectable inhibition |
| – | – | Oc1ncnc2[nH]ncc12 [allopurinol] | inhibition of xanthine oxidase (in words) [2]: strong inhibitors |
| – | Only weak inhibition | Cc1n[nH]c2nncnc12 [Compound 7, 3-Methyl-1H-pyrazolo[4,3-e][1,2,4]triazine] | inhibition of Xox (in words) ([1]; listed as 3-methyl-7-azapyrazolo[4,3-d]pyrimidine): detectable inhibition |
| > 300 | – | Cc1n[nH]c2nnc(N)nc12 [Compound 4, 5-Amino-3-methyl-1H-pyrazolo[4,3-e][1,2,4]triazine] | activity as a substrate of GDA [3]: did not show any activity; activity as an inhibitor of GDA [3]: did not show any activity |
| > 300 | – | Cc1nn(C)c2nncnc12 [Compound 8, 1,3-dimethyl-1H-pyrazolo[4,3-e][1,2,4]triazine] | – |
